Tested on: U2OS
Experiment: Multiplex assay against U2OS
Type: toxicity, cell-based
Settings: human
In short: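 Live cells were stained at seeding with Hoechst33342, BioTracker Green Microtubule Cytoskeleton Dye, MitoTracker Red and Annexin V Alexa Fluor 680. Following compound addition, they were imaged on a CQ1 microscope at 37°C and 5% CO2 and gated by CellPathfinder machine learning into Hoechst high-intensity objects or normal cells, with normal cells split into healthy, pyknosed or fragmented nuclei and pyknosed cells into mitotic or apoptotic. Tubulin, mitochondrial-mass and membrane-permeability phenotypes are per cents of healthy-nucleus cells.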

[1] = 12 h, 1 µM, compound concentration 1 uM, replicate 1
[2] = 12 h, 1 µM, compound concentration 1 uM, replicate 2
[3] = 12 h, 10 µM, compound concentration 10 uM, replicate 1
[4] = 12 h, 10 µM, compound concentration 10 uM, replicate 2
[5] = 24 h, 1 µM, compound concentration 1 uM, replicate 1
[6] = 24 h, 1 µM, compound concentration 1 uM, replicate 2
[7] = 24 h, 10 µM, compound concentration 10 uM, replicate 1
[8] = 24 h, 10 µM, compound concentration 10 uM, replicate 2
[9] = 48 h, 1 µM, compound concentration 1 uM, replicate 1
[10] = 48 h, 1 µM, compound concentration 1 uM, replicate 2
[11] = 48 h, 10 µM, compound concentration 10 uM, replicate 1
[12] = 48 h, 10 µM, compound concentration 10 uM, replicate 2

In the case of COc1cccc([C@@H](C)NCCCc2ccccc2Cl)c1.Cl [TECALCET HYDROCHLORIDE], the “Population Apoptotic (%)” value [1] was 50%, the “Population Fragmented Nuclei (%)” value [1] was 22% and the “Population Healthy Nuclei (%)” value [1] was 72%. The “Population Hoechst High Intensity Objects (%)” value [1] was 32%, the “Population Membrane Permeable-Phenotype (%)” value [1] was 3% and the “Population Mitochondria Different-Phenotype (%)” value [1] was 34%. For the same molecule, the “Population Mitotic Cells (%)” value [1] was 50%, the “Population Normal (%)” value [1] was 67% and the “Population Pyknosed Nuclei (%)” value [1] was 5%. The “Population Tubulin-Different-Phenotype (%)” value [1] was 30%, the “Total Cell Count” value [1] was 188 and the “Population Apoptotic (%)” value [2] was 16%. For the same molecule, the “Population Fragmented Nuclei (%)” value [2] was 10%, the “Population Healthy Nuclei (%)” value [2] was 81% and the “Population Hoechst High Intensity Objects (%)” value [2] was 10%. For the same molecule, the “Population Membrane Permeable-Phenotype (%)” value [2] was 6%, the “Population Mitochondria Different-Phenotype (%)” value [2] was 20% and the “Population Mitotic Cells (%)” value [2] was 83%. For the same molecule, the “Population Normal (%)” value [2] was 89%, the “Population Pyknosed Nuclei (%)” value [2] was 8% and the “Population Tubulin-Different-Phenotype (%)” value [2] was 18%. For the same molecule, the “Total Cell Count” value [2] was 70, the “Population Apoptotic (%)” value [3] was 62% and the “Population Fragmented Nuclei (%)” value [3] was 11%. The “Population Healthy Nuclei (%)” value [3] was 64%, the “Population Hoechst High Intensity Objects (%)” value [3] was 8% and the “Population Membrane Permeable-Phenotype (%)” value [3] was 6%. For the same molecule, the “Population Mitochondria Different-Phenotype (%)” value [3] was 86%, the “Population Mitotic Cells (%)” value [3] was 37% and the “Population Normal (%)” value [3] was 91%. The “Population Pyknosed Nuclei (%)” value [3] was 23%, the “Population Tubulin-Different-Phenotype (%)” value [3] was 90% and the “Total Cell Count” value [3] was 53. The “Population Apoptotic (%)” value [4] was 41%, the “Population Fragmented Nuclei (%)” value [4] was 7% and the “Population Healthy Nuclei (%)” value [4] was 75%. The “Population Hoechst High Intensity Objects (%)” value [4] was 5%, the “Population Membrane Permeable-Phenotype (%)” value [4] was 18% and the “Population Mitochondria Different-Phenotype (%)” value [4] was 90%. The “Population Mitotic Cells (%)” value [4] was 58%, the “Population Normal (%)” value [4] was 94% and the “Population Pyknosed Nuclei (%)” value [4] was 17%. For the same molecule, the “Population Tubulin-Different-Phenotype (%)” value [4] was 96%, the “Total Cell Count” value [4] was 83 and the “Population Apoptotic (%)” value [5] was 44%. The “Population Fragmented Nuclei (%)” value [5] was 22%, the “Population Healthy Nuclei (%)” value [5] was 57% and the “Population Hoechst High Intensity Objects (%)” value [5] was 26%. The “Population Membrane Permeable-Phenotype (%)” value [5] was 3%, the “Population Mitochondria Different-Phenotype (%)” value [5] was 30% and the “Population Mitotic Cells (%)” value [5] was 55%. For the same molecule, the “Population Normal (%)” value [5] was 73%, the “Population Pyknosed Nuclei (%)” value [5] was 20% and the “Population Tubulin-Different-Phenotype (%)” value [5] was 19%. For the same molecule, the “Total Cell Count” value [5] was 239, the “Population Apoptotic (%)” value [6] was 77% and the “Population Fragmented Nuclei (%)” value [6] was 8%. For the same molecule, the “Population Healthy Nuclei (%)” value [6] was 80%, the “Population Hoechst High Intensity Objects (%)” value [6] was 8% and the “Population Membrane Permeable-Phenotype (%)” value [6] was 6%. For the same molecule, the “Population Mitochondria Different-Phenotype (%)” value [6] was 6%, the “Population Mitotic Cells (%)” value [6] was 22% and the “Population Normal (%)” value [6] was 91%. The “Population Pyknosed Nuclei (%)” value [6] was 10%, the “Population Tubulin-Different-Phenotype (%)” value [6] was 12% and the “Total Cell Count” value [6] was 95. For the same molecule, the “Population Apoptotic (%)” value [7] was 50%, the “Population Fragmented Nuclei (%)” value [7] was 12% and the “Population Healthy Nuclei (%)” value [7] was 63%. For the same molecule, the “Population Hoechst High Intensity Objects (%)” value [7] was 12%, the “Population Membrane Permeable-Phenotype (%)” value [7] was 10% and the “Population Mitochondria Different-Phenotype (%)” value [7] was 81%. For the same molecule, the “Population Mitotic Cells (%)” value [7] was 50%, the “Population Normal (%)” value [7] was 87% and the “Population Pyknosed Nuclei (%)” value [7] was 23%. The “Population Tubulin-Different-Phenotype (%)” value [7] was 79%, the “Total Cell Count” value [7] was 61 and the “Population Apoptotic (%)” value [8] was 35%. For the same molecule, the “Population Fragmented Nuclei (%)” value [8] was 8%, the “Population Healthy Nuclei (%)” value [8] was 70% and the “Population Hoechst High Intensity Objects (%)” value [8] was 8%. The “Population Membrane Permeable-Phenotype (%)” value [8] was 24%, the “Population Mitochondria Different-Phenotype (%)” value [8] was 91% and the “Population Mitotic Cells (%)” value [8] was 64%. For the same molecule, the “Population Normal (%)” value [8] was 91%, the “Population Pyknosed Nuclei (%)” value [8] was 20% and the “Population Tubulin-Different-Phenotype (%)” value [8] was 92%. For the same molecule, the “Total Cell Count” value [8] was 97, the “Population Apoptotic (%)” value [9] was 83% and the “Population Fragmented Nuclei (%)” value [9] was 29%. For the same molecule, the “Population Healthy Nuclei (%)” value [9] was 60%, the “Population Hoechst High Intensity Objects (%)” value [9] was 20% and the “Population Membrane Permeable-Phenotype (%)” value [9] was 8%. For the same molecule, the “Population Mitochondria Different-Phenotype (%)” value [9] was 34%, the “Population Mitotic Cells (%)” value [9] was 16% and the “Population Normal (%)” value [9] was 79%. For the same molecule, the “Population Pyknosed Nuclei (%)” value [9] was 10%, the “Population Tubulin-Different-Phenotype (%)” value [9] was 14% and the “Total Cell Count” value [9] was 378. The “Population Apoptotic (%)” value [10] was 63%, the “Population Fragmented Nuclei (%)” value [10] was 6% and the “Population Healthy Nuclei (%)” value [10] was 84%. For the same molecule, the “Population Hoechst High Intensity Objects (%)” value [10] was 7%, the “Population Membrane Permeable-Phenotype (%)” value [10] was 12% and the “Population Mitochondria Different-Phenotype (%)” value [10] was 15%. The “Population Mitotic Cells (%)” value [10] was 36%, the “Population Normal (%)” value [10] was 92% and the “Population Pyknosed Nuclei (%)” value [10] was 9%. For the same molecule, the “Population Tubulin-Different-Phenotype (%)” value [10] was 18%, the “Total Cell Count” value [10] was 153 and the “Population Apoptotic (%)” value [11] was 77%. For the same molecule, the “Population Fragmented Nuclei (%)” value [11] was 18%, the “Population Healthy Nuclei (%)” value [11] was 54% and the “Population Hoechst High Intensity Objects (%)” value [11] was 11%. The “Population Membrane Permeable-Phenotype (%)” value [11] was 7%, the “Population Mitochondria Different-Phenotype (%)” value [11] was 55% and the “Population Mitotic Cells (%)” value [11] was 22%. For the same molecule, the “Population Normal (%)” value [11] was 88%, the “Population Pyknosed Nuclei (%)” value [11] was 27% and the “Population Tubulin-Different-Phenotype (%)” value [11] was 62%. The “Total Cell Count” value [11] was 73, the “Population Apoptotic (%)” value [12] was 54% and the “Population Fragmented Nuclei (%)” value [12] was 10%. For the same molecule, the “Population Healthy Nuclei (%)” value [12] was 60%, the “Population Hoechst High Intensity Objects (%)” value [12] was 4% and the “Population Membrane Permeable-Phenotype (%)” value [12] was 36%. The “Population Mitochondria Different-Phenotype (%)” value [12] was 82%, the “Population Mitotic Cells (%)” value [12] was 45% and the “Population Normal (%)” value [12] was 95%. The “Population Pyknosed Nuclei (%)” value [12] was 29%, the “Population Tubulin-Different-Phenotype (%)” value [12] was 73% and the “Total Cell Count” value [12] was 130.
